Hits are enriched below; roughly 1.8% of the tested compounds scored in any of these assays.
NPY Y2 blocker = antagonists of human neuropeptide Y receptor Y2. hit rate 0.99% among 140,000. AID 793. inhibition, % at 2.7 µM. NPY-Y2 expressing cells, antagonist mode; in the data active means inhibition above about 17%;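 further: 0% = vehicle with agonist challenge and 100% = reference antagonist with challenge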
Target sequence (P49146 whole entry, looked up): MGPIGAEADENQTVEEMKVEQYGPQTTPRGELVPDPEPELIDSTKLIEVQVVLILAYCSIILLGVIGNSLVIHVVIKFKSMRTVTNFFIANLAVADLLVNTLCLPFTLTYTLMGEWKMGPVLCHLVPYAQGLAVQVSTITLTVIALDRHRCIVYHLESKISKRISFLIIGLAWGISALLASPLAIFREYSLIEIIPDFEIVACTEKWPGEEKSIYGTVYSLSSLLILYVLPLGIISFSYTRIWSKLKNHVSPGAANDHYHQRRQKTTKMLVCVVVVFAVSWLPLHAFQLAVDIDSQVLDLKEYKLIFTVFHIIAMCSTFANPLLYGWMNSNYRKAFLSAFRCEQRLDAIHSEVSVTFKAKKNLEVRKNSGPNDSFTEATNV
NPY Y1 blocker = antagonists of human neuropeptide Y receptor Y1; P25929; HEK293-CNG Y1 cells, membrane potential fluorescence; NPY at EC95, then isoproterenol; inhibition, % at 3.6 µM; hit rate 1% among 200,000; AID 1040;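 active means inhibition above the campaign mean inhibition of all tested compounds plus 3 SD, cut at about 20% in these data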;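 further: 0% = DMSO wells given NPY plus isoproterenol and 100% = isoproterenol alone without NPY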
Target sequence (P25929 whole entry, looked up): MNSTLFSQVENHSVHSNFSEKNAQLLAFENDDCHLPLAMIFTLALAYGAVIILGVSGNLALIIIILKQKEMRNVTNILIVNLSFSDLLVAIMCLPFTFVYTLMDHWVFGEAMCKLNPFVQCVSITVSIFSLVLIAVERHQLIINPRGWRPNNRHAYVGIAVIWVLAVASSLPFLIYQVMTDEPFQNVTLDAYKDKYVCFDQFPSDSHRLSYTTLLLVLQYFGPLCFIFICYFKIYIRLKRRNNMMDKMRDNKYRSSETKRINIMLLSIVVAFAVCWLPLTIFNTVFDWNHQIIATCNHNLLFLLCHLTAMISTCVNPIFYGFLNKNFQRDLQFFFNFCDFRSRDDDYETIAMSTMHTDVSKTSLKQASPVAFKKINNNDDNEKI
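Material: HEK293 Y1/CNG channel cell line | Also added: NPY (25 nM), isoproterenol (1 µM), Ro 20-1724 (25 µM) | Compound: One concentration, 3.6 µM, in 0.4% DMSO | Schedule: 3 h dye uptake, 1 h room-temperature compound, 45 min post-isoproterenol | Signal: Membrane-potential fluorescent dye readout | Read-out: % inhibition of NPY effect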
NPY-Y2 PAM-ag = human NPY-Y2 potentiation or agonism, primary screen. cells expressing NPY-Y2, potentiator/agonist read-out. activation, % at 3.6 µM. P49146. hit rate 0.45% among 220,000; in the data active means activation above about 27%;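 further: cells stimulated with NPY near EC25 plus isoproterenol at EC100; 0% = vehicle plus submaximal agonist and 100% = vehicle plus saturating agonist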
NPY-Y1 PAM-ag = potentiators or agonists of human neuropeptide Y receptor Y1. P25929. AID 1304. hit rate 0.37% among 220,000. activation, % at 3.6 µM. NPY-Y1 expressing cells, potentiator/agonist activation; in the data active means activation above about 33%, passing the limit was not always enough;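 further: cells stimulated with NPY at EC10 then isoproterenol at EC100; 0% = low agonist plus stimulus and 100% = saturating agonist plus stimulus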
NPY-Y1 pot conf = human NPY-Y1 potentiation or agonism, confirmation. hit rate 20% among 280. activation, % at 3.6 µM. cell-based NPY-Y1 potentiator/agonist assay. shares compounds with NPY-Y1 PAM-ag; in the data active means activation above about 45%;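 further: cells challenged with NPY at its EC10 plus isoproterenol stimulus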
NPY-Y2 counter = NPY-Y2 potentiation or agonism as NPY-Y1 counter-screen; hit rate 20% among 280; activation, % at 3.6 µM; HEK293-CNG cells, membrane-potential fluorescence (FLIPR), 1536-well; shares compounds with NPY-Y1 PAM-ag; in the data active means activation above about 33%
NPY-Y1 agonist = human NPY-Y1 agonism as potentiator counter-screen. HEK293 Y1-CNGC, membrane potential fluorescence, agonist mode. hit rate 50% among 280. AID 1697. activation, % at 3.6 µM. shares compounds with NPY-Y1 PAM-ag;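 active means percent activation above the mean of DMSO-only control wells plus 3 SD of those wells, cut at about 18% in these data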;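 further: cells challenged with isoproterenol plus Ro 20-1724 with no NPY in test wells; Y1 agonism lowers isoproterenol-driven cAMP and reduces probe fluorescence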
NPY-Y2 agonist = activates human NPY-Y2, counter-screen for NPY-Y1 hits | shares compounds with NPY-Y1 PAM-ag | HEK293 Y2-CNGC, membrane potential fluorescence, agonist mode | activation, % at 3.6 µM | hit rate 67% among 280;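 active means activation above the solvent-only control wells' mean plus 3 SD, cut at about 11% in these data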;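 further: 0% = DMSO with isoproterenol and 100% = 40 nM NPY maximal response; agonism lowers cAMP so well fluorescence drops in active wells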
CNGC inh 2 = CNG channel inhibition, counter-screen for NPY-Y1 potentiators; HEK293-CNG parental, isoproterenol cAMP, membrane potential fluorescence; hit rate 42% among 280; shares compounds with NPY-Y1 PAM-ag; inhibition, % at 3.6 µM;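 active means inhibition above the mean of stimulated solvent-only control wells plus 3 SD, cut at about 22% in these data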;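 further: 0% = isoproterenol-stimulated DMSO wells and 100% = unstimulated DMSO wells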
Numbers without * were called inactive.

COc1ccc(NS(=O)(=O)c2cc([N+](=O)[O-])ccc2N/N=C\c2c(C)[nH]c3ccccc23)cc1 was read as NPY Y2 blocker 0.9, NPY Y1 blocker 1.2, NPY-Y2 PAM-ag -3.9 and NPY-Y1 PAM-ag 12.6.
For CCOC(=O)C1=C(C)C2C3C(=O)N(c4cc(C)ccc4C)C(=O)C3C1(C)C1C(=O)N(c3cc(C)ccc3C)C(=O)C21 (stereo unspecified) the results were NPY Y2 blocker -3.0, NPY Y1 blocker -0.4, NPY-Y2 PAM-ag 8.4, NPY-Y1 PAM-ag 44.3*, NPY-Y1 pot conf 17.2, NPY-Y2 counter 8.7, NPY-Y1 agonist 16.1, NPY-Y2 agonist 8.4 and CNGC inh 2 10.3.
COCCOC(=O)c1[nH]c2c(c1C)C(=O)CC(c1cccs1)C2 (stereo unspecified) was read as NPY Y1 blocker 0.8, NPY-Y2 PAM-ag 1.1 and NPY-Y1 PAM-ag -1.7.
N#CC1=C(N)OC2=C(C(=O)CC(c3ccco3)C2)C1c1ccc(OCc2c(F)cccc2Cl)cc1 (stereo unspecified) was read as NPY Y2 blocker 2.9, NPY Y1 blocker 1.0, NPY-Y2 PAM-ag -26.7, NPY-Y1 PAM-ag 63.0*, NPY-Y1 pot conf -1.9, NPY-Y2 counter -10.4, NPY-Y1 agonist -3.2, NPY-Y2 agonist -10.2 and CNGC inh 2 -3.3.
Screening COc1ccc(NS(=O)(=O)c2cccc(C(=O)NNC(=O)c3cc(C)oc3C)c2)cc1 returned NPY Y2 blocker -0.7, NPY Y1 blocker -2.7, NPY-Y2 PAM-ag -0.5 and NPY-Y1 PAM-ag 19.4.
Screening CC(C)COP(=O)(OCC(C)C)C(Nc1ccccc1)c1ccccc1 (stereo unspecified) returned NPY-Y2 PAM-ag -4.5 and NPY-Y1 PAM-ag 12.5.
For Nc1ccc(N=Nc2ccccc2)c(N)n1 the results were NPY Y2 blocker -0.8, NPY Y1 blocker 2.3, NPY-Y2 PAM-ag 18.3 and NPY-Y1 PAM-ag 5.1.
CCN(CC)S(=O)(=O)c1cccc2nsnc12 was read as NPY Y2 blocker 2.0, NPY Y1 blocker -0.6, NPY-Y2 PAM-ag -2.2 and NPY-Y1 PAM-ag -5.5.
Screening Cc1cc(C2(c3ccc(O)c(C)c3)OC(=O)c3ccccc32)ccc1O returned NPY Y2 blocker 4.9, NPY Y1 blocker 0.0, NPY-Y2 PAM-ag -11.0 and NPY-Y1 PAM-ag -16.5.
Screening Cc1ccn2c(Nc3ccccc3C)c(-c3ccncc3)nc2c1 returned NPY Y2 blocker 0.4, NPY Y1 blocker -3.9, NPY-Y2 PAM-ag 29.5, NPY-Y1 PAM-ag 41.0*, NPY-Y1 pot conf 58.8*, NPY-Y2 counter 49.7*, NPY-Y1 agonist 36.1*, NPY-Y2 agonist 50.0* and CNGC inh 2 26.7*.
`OCCN1CCN(CC(O)COc2ccc(C34CC5CC(CC(C5)C3)C4)cc2)CC1` (stereo unspecified) gave NPY Y1 blocker 11.6, NPY-Y2 PAM-ag -42.2 and NPY-Y1 PAM-ag -50.0.
For Cc1ccccc1C(=O)N1CCN(c2ccc(NC(=S)NC(=O)c3cccs3)cc2)CC1 the results were NPY Y1 blocker -6.5, NPY-Y2 PAM-ag 15.4, NPY-Y1 PAM-ag 35.8*, NPY-Y1 pot conf -0.4, NPY-Y2 counter 14.3, NPY-Y1 agonist 11.2, NPY-Y2 agonist 15.3* and CNGC inh 2 19.1.
For CCOC(=O)c1cc(C)n(CCc2ccccc2)c1C the results were NPY Y2 blocker 7.7, NPY Y1 blocker 6.5, NPY-Y2 PAM-ag -5.9 and NPY-Y1 PAM-ag 7.0.
`CC(=O)N1c2ccccc2Nc2ccccc21` gave NPY Y2 blocker 2.7, NPY Y1 blocker -2.5, NPY-Y2 PAM-ag -8.7 and NPY-Y1 PAM-ag 11.7.
`CCn1ncc(Br)c1C(=O)Nc1ccc(F)c([N+](=O)[O-])c1` gave NPY Y2 blocker -1.3, NPY Y1 blocker -12.0, NPY-Y2 PAM-ag 20.4, NPY-Y1 PAM-ag 45.4*, NPY-Y1 pot conf 40.2, NPY-Y2 counter 39.0*, NPY-Y1 agonist 39.9*, NPY-Y2 agonist 27.0* and CNGC inh 2 35.6*.
COC(=O)[C@@H]1CC[C@H](C)[C@@H](c2ccc(C)cc2)N1C(=O)c1ccc(/C=N/OC[C@@H](O)[C@H]2O[C@@H]3OC(C)(C)O[C@@H]3[C@H]2O)cc1 was read as NPY Y2 blocker -0.1, NPY Y1 blocker -3.2, NPY-Y2 PAM-ag 16.1, NPY-Y1 PAM-ag 38.9*, NPY-Y1 pot conf 5.7, NPY-Y2 counter 0.0, NPY-Y1 agonist -2.4, NPY-Y2 agonist 6.2 and CNGC inh 2 -10.2.
`Cc1cccc2cc(CN(CCCO)C(=O)Nc3ccccc3Cl)c(=O)[nH]c12` gave NPY Y2 blocker 1.9, NPY Y1 blocker 8.5, NPY-Y2 PAM-ag -7.4 and NPY-Y1 PAM-ag -15.4.
`O=C1/C(=C/c2ccccn2)SC(=S)N1c1cccc(O)c1` gave NPY-Y2 PAM-ag 29.2, NPY-Y1 PAM-ag 54.0*, NPY-Y1 pot conf 57.1*, NPY-Y2 counter 37.8*, NPY-Y1 agonist 41.2*, NPY-Y2 agonist 36.8* and CNGC inh 2 32.3*.
Cc1ccc(C(=O)O)cc1NC(=O)CCc1ccccc1 was read as NPY Y1 blocker -0.3, NPY-Y2 PAM-ag 2.0 and NPY-Y1 PAM-ag -19.3.
Cn1c(=O)[nH]c(=O)c2c1nc(N1CCCCC1)n2CCSc1nc2ccccc2o1 was read as NPY Y2 blocker -0.2, NPY Y1 blocker 0.6, NPY-Y2 PAM-ag 7.5, NPY-Y1 PAM-ag 39.8*, NPY-Y1 pot conf -3.0, NPY-Y2 counter 1.9, NPY-Y1 agonist 0.8, NPY-Y2 agonist 9.4 and CNGC inh 2 2.8.
For O=C(OCC(=O)N1CCCc2ccccc21)c1cnc(Cl)c(Cl)c1 the results were NPY Y2 blocker 5.6, NPY Y1 blocker -0.8, NPY-Y2 PAM-ag 18.8, NPY-Y1 PAM-ag 49.5*, NPY-Y1 pot conf 31.3, NPY-Y2 counter 15.7, NPY-Y1 agonist 22.1*, NPY-Y2 agonist 7.3 and CNGC inh 2 24.7*.
For Cc1ccc(C2CC(c3ccccc3)=NN2c2ccccc2)o1 (stereo unspecified) the results were NPY Y2 blocker 5.9, NPY Y1 blocker 6.2, NPY-Y2 PAM-ag -11.6 and NPY-Y1 PAM-ag 11.5.
`CCOC(=O)c1c(C)n(C)c2ccc(OCC(O)CN3CCN(C)CC3)cc12` (stereo unspecified) gave NPY Y2 blocker 2.9, NPY Y1 blocker -2.6, NPY-Y2 PAM-ag 1.5 and NPY-Y1 PAM-ag -12.5.
Screening COc1ccccc1-n1c(C)nnc1SCC(N)=O returned NPY Y2 blocker -0.3, NPY Y1 blocker -0.5, NPY-Y2 PAM-ag 1.1, NPY-Y1 PAM-ag 42.5*, NPY-Y1 pot conf 0.9, NPY-Y2 counter 3.6, NPY-Y1 agonist -3.8, NPY-Y2 agonist 1.1 and CNGC inh 2 -4.6.
For COc1ccc(-c2nnc(OCc3nc4ccccc4n3C)c3ccccc23)cc1 the results were NPY Y2 blocker 10.4, NPY Y1 blocker 8.2, NPY-Y2 PAM-ag -7.3 and NPY-Y1 PAM-ag -0.8.
